Assay results taken from ChEMBL document CHEMBL1156480, “Insensitivity to Abeta42-lowering nonsteroidal anti-inflammatory drugs and gamma-secretase inhibitors is common among aggressive presenilin-1 mutations” (J Biol Chem, 2007).

Assays:
Assay type in all cases: cell-based
Set-up in all cases: scale not given: the % may be the effect or the level left
[1] = target: Presenilin-1 (Homo sapiens) (UniProt P49768); test: Reduction of human wild type PS1-induced amyloid beta-40 level in CHO cells overexpressing human APP751 at 100 nM after 24 hrs by liquid phase electrochemiluminescence assay relative to control
[2] = system: Presenilin-1 (Homo sapiens), P49768 [L166P]; test: Reduction of human PS1 L166P mutant-induced amyloid beta42 level in CHO cells overexpressing human APP751 at 50 nM after 24 hrs by liquid phase electrochemiluminescence assay relative to control
Procedure, shortened: (§1)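 APP751 CHO cells stably expressing PS1-ΔExon9, PS1-L166P or PS1-WT, cultured in parallel in serum-containing medium. Treated 24 h with increasing γ-secretase inhibitor concentrations or DMSO. Conditioned-media Abeta40/Abeta42 quantified by LPECL against synthetic peptide standards (16–2000 pg/ml). Duplicates normalized to DMSO. n = 3, one-way ANOVA with Dunnett's test versus PS1-WT.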

[3] = target: Presenilin-1 (Homo sapiens) (UniProt P49768); test: Reduction of human wild type PS1-induced amyloid beta-40 level in CHO cells overexpressing human APP751 at 25 nM after 24 hrs by liquid phase electrochemiluminescence assay relative to control
[4] = system: Presenilin-1 (Homo sapiens), P49768 [L166P]; test: Reduction of human PS1 L166P mutant-induced amyloid beta-40 level in CHO cells overexpressing human APP751 at 50 nM after 24 hrs by liquid phase electrochemiluminescence assay relative to control; procedure, shortened: as §1
[5] = system: Presenilin-1 (Homo sapiens), P49768 [L166P]; test: Reduction of human PS1 L166P mutant-induced amyloid beta42 level in CHO cells overexpressing human APP751 at 25 nM after 24 hrs by liquid phase electrochemiluminescence assay relative to control; procedure, shortened: as §1
[6] = target: Presenilin-1 (Homo sapiens) (UniProt P49768); test: Reduction of human wild type PS1-induced amyloid beta-40 level in CHO cells overexpressing human APP751 at 50 nM after 24 hrs by liquid phase electrochemiluminescence assay relative to control
CHO [7] = test: Reduction of human PS1 delta exon9 mutant-induced amyloid beta-42 level in CHO cells overexpressing human APP751 at 100 nM after 24 hrs by liquid phase electrochemiluminescence assay relative to control; procedure, shortened: as §1
[8] = system: Presenilin-1 (Homo sapiens), P49768 [L166P]; test: Reduction of human PS1 L166P mutant-induced amyloid beta-40 level in CHO cells overexpressing human APP751 at 100 nM after 24 hrs by liquid phase electrochemiluminescence assay relative to control; procedure, shortened: as §1
CHO [9] = test: Reduction of human PS1 delta exon9 mutant-induced amyloid beta-42 level in CHO cells overexpressing human APP751 at 50 nM after 24 hrs by liquid phase electrochemiluminescence assay relative to control
CHO [10] = test: Reduction of human PS1 delta exon9 mutant-induced amyloid beta-42 level in CHO cells overexpressing human APP751 at 25 nM after 24 hrs by liquid phase electrochemiluminescence assay relative to control; procedure, shortened: as §1
[11] = system: Presenilin-1 (Homo sapiens), P49768 [L166P]; test: Reduction of human PS1 L166P mutant-induced amyloid beta-40 level in CHO cells overexpressing human APP751 at 25 nM after 24 hrs by liquid phase electrochemiluminescence assay relative to control; procedure, shortened: as §1
[12] = system: Presenilin-1 (Homo sapiens), P49768 [L166P]; test: Reduction of human PS1 L166P mutant-induced amyloid beta-42 level in CHO cells overexpressing human APP751 at 100 nM after 24 hrs by liquid phase electrochemiluminescence assay relative to control; procedure, shortened: as §1
[13] = target: Presenilin-1 (Homo sapiens) (UniProt P49768); test: Reduction of human wild type PS1-induced amyloid beta-42 level in CHO cells overexpressing human APP751 at 50 nM after 24 hrs by liquid phase electrochemiluminescence assay relative to control
CHO [14] = test: Reduction of human PS1 delta exon9 mutant-induced amyloid beta-40 level in CHO cells overexpressing human APP751 at 100 nM after 24 hrs by liquid phase electrochemiluminescence assay relative to control; procedure, shortened: as §1
[15] = target: Presenilin-1 (Homo sapiens) (UniProt P49768); test: Reduction of human wild type PS1-induced amyloid beta-42 level in CHO cells overexpressing human APP751 at 25 nM after 24 hrs by liquid phase electrochemiluminescence assay relative to control
[16] = target: Presenilin-1 (Homo sapiens) (UniProt P49768); test: Reduction of human wild type PS1-induced amyloid beta-42 level in CHO cells overexpressing human APP751 at 100 nM after 24 hrs by liquid phase electrochemiluminescence assay relative to control
CHO [17] = test: Reduction of human PS1 delta exon9 mutant-induced amyloid beta-40 level in CHO cells overexpressing human APP751 at 25 nM after 24 hrs by liquid phase electrochemiluminescence assay relative to control; procedure, shortened: as §1
CHO [18] = test: Reduction of human PS1 delta exon9 mutant-induced amyloid beta40 level in CHO cells overexpressing human APP751 at 50 nM after 24 hrs by liquid phase electrochemiluminescence assay relative to control

## C[C@H](NC(=O)Cc1cc(F)cc(F)c1)C(=O)N[C@H](C(=O)OC(C)(C)C)c1ccccc1
[1]
  Activity: 5.82%
[2]
  Activity: 50.3%
[3]
  Activity: 33.8%
[4]
  Activity: 30.3%
[5]
  Activity: 72.3%
[6]
  Activity: 14.6%
CHO [7]
  Activity: 65.9%
[8]
  Activity: 14.9%
CHO [9]
  Activity: 94.9%
CHO [10]
  Activity: 107%
[11]
  Activity: 54.4%
[12]
  Activity: 34.5%
[13]
  Activity: 18.8%
CHO [14]
  Activity: 60.8%
[15]
  Activity: 44%
[16]
  Activity: 8.13%
CHO [17]
  Activity: 101%
CHO [18]
  Activity: 90.2%
